According to ChEMBL document CHEMBL3627702, “Navigating CYP1A Induction and Arylhydrocarbon Receptor Agonism in Drug Discovery. A Case History with S1P1 Agonists” (J Med Chem, 2015):

How the values were obtained:
[1] = Oral bioavailability in CD rat at 3 mg/kg; assay type: ADME, organism-based; settings: in vivo
Procedure, shortened: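 Male CD rats cannulated in the femoral and jugular veins, n = 3, crossover design. Day 1: 1 h iv infusion at 1 mg/kg (0.2 mg/mL in ≤5% DMSO/≥95% 10% Kleptose in saline, 5 mL/kg/h). Day 2: oral gavage at 3 mg/kg (0.6 mg/mL in 1% methylcellulose, 5 mL/kg). Blood assayed by LC–MS/MS after acetonitrile precipitation.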

[2] = Lipophilicity, log D of the compound at pH 7.4; assay type: physicochemical; settings: buffer
CYP1A1 [3] = test: Induction of CYP1A1 mRNA expression in Sprague-Dawley rat hepatic microsomes at 30 mg/kg, po QD for 4 days relative to control; assay type: ADME, organism-based, Liver; settings: read-out: FC
Procedure, shortened: (§1)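 Male CD rats (226–325 g, n = 3) were dosed by oral gavage once daily for 4 days as a 1% w/v aqueous methylcellulose suspension (3–6 mg/mL, 5 mL/kg). At the end of the study, a left lateral liver lobe section was placed in RNALater and homogenised in TRIzol. RNA was purified, DNase-treated and converted to cDNA, and Cyp1a1 was read on low-density TaqMan arrays.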

CYP1A2 [4] = test: Induction of CYP1A2 mRNA expression in Sprague-Dawley rat hepatic microsomes at 30 mg/kg, po QD for 4 days relative to control; assay type: ADME, organism-based, Liver; settings: read-out: FC
[5] = Cmax in Sprague-Dawley rat at 30 mg/kg, po QD measured on day 1; assay type: ADME, organism-based; set-up: dose 30 mg/kg, route oral; settings: in vivo
Procedure, shortened: (§2)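 Male CD rats (226−325 g), n = 3, given the compound once daily by oral gavage for 4 days. Vehicle was 1% (w/v) methylcellulose aq suspension at 3−6 mg/mL, dosed at 5 mL/kg (target 15−30 mg/kg). Tail vein blood was taken on days 1 and 4 up to 24 h postdose. Blood was diluted 1:1 with water, extracted by acetonitrile protein precipitation and analysed by LC−MS/MS against calibration standards in diluted blood.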

[6] = Cmax in Sprague-Dawley rat at 30 mg/kg, po QD measured on day 4; assay type: ADME, organism-based; set-up: dose 30 mg/kg, route oral; settings: in vivo; procedure, shortened: as §2
[7] = AUC in Sprague-Dawley rat at 30 mg/kg, po QD measured on day 1; assay type: ADME, organism-based; settings: in vivo; procedure, shortened: as §2
[8] = AUC in Sprague-Dawley rat at 30 mg/kg, po QD measured on day 4; assay type: ADME, organism-based; settings: in vivo; procedure, shortened: as §2
Rattus norvegicus [9] = test: Dose normalized AUC in Sprague-Dawley rat at 30 mg/kg, po QD measured on day 1; assay type: ADME, organism-based; settings: in vivo; procedure, shortened: as §2
Rattus norvegicus [10] = test: Dose normalized AUC in Sprague-Dawley rat at 30 mg/kg, po QD measured on day 4; assay type: ADME, organism-based; settings: in vivo; procedure, shortened: as §2
[11] = Dissociation constant, pKa of the compound; assay type: physicochemical
CYP1A1 [12] = test: Induction of CYP1A1 mRNA expression in Sprague-Dawley rat hepatic microsomes at 19 mg/kg, po QD for 4 days relative to control; assay type: ADME, organism-based, Liver; settings: read-out: FC; procedure, shortened: as §1
CYP1A2 [13] = test: Induction of CYP1A2 mRNA expression in Sprague-Dawley rat hepatic microsomes at 19 mg/kg, po QD for 4 days relative to control; assay type: ADME, organism-based, Liver; settings: read-out: FC
[14] = Cmax in Sprague-Dawley rat at 19 mg/kg, po QD measured on day 1; assay type: ADME, organism-based; set-up: dose 19 mg/kg, route oral; settings: in vivo; procedure, shortened: as §2
[15] = Cmax in Sprague-Dawley rat at 19 mg/kg, po QD measured on day 4; assay type: ADME, organism-based; set-up: dose 19 mg/kg, route oral; settings: in vivo; procedure, shortened: as §2
[16] = AUC in Sprague-Dawley rat at 19 mg/kg, po QD measured on day 1; assay type: ADME, organism-based; settings: in vivo; procedure, shortened: as §2
[17] = AUC in Sprague-Dawley rat at 19 mg/kg, po QD measured on day 4; assay type: ADME, organism-based; settings: in vivo; procedure, shortened: as §2
Rattus norvegicus [18] = test: Dose normalized AUC in Sprague-Dawley rat at 19 mg/kg, po QD measured on day 1; assay type: ADME, organism-based; settings: in vivo; procedure, shortened: as §2
Rattus norvegicus [19] = test: Dose normalized AUC in Sprague-Dawley rat at 19 mg/kg, po QD measured on day 4; assay type: ADME, organism-based; settings: in vivo; procedure, shortened: as §2

Row | SMILES | bioavailability [1] [%] | logD [2] | fold induction at 96 h (CYP1A1 [3]) | fold induction at 96 h (CYP1A2 [4]) | Cmax [5] [ng/mL] | Cmax [6] [ng/mL] | AUC [7] [ng·h/mL] | AUC [8] [ng·h/mL] | AUC/dose (Rattus norvegicus [9]) [kg·min/L] | AUC/dose (Rattus norvegicus [10]) [kg·min/L] | pKa [11] | fold induction at 96 h (CYP1A1 [12]) | fold induction at 96 h (CYP1A2 [13]) | Cmax [14] [ng/mL] | Cmax [15] [ng/mL] | AUC [16] [ng·h/mL] | AUC [17] [ng·h/mL] | AUC/dose (Rattus norvegicus [18]) [kg·min/L] | AUC/dose (Rattus norvegicus [19]) [kg·min/L]
1 | CC(C)Oc1ccc(-c2nc(-c3ccc4c(c3)CCN(C(CO)CO)CC4)no2)cc1C#N | 68 | 2.78 | 604 | 7.3 | 1600 | 1380 | 23000 | 23100 | 48 | 59 | – | – | – | – | – | – | – | – | –
2 | Cc1c(-c2noc(-c3ccc(OC(C)C)c(C#N)c3)n2)ccc2c1CCN(C[C@@H](O)CO)CC2 | – | 2.36 | – | – | – | – | – | – | – | – | 8.4 | 126 | 1.7 | 1290 | 1530 | 20800 | 26000 | 65 | 83
3 | Cc1c(-c2nnc(-c3ccc(OC(C)C)c(C#N)c3)s2)ccc2c1CCN(C(CO)CO)C2 | – | 2.33 | – | – | – | – | – | – | – | – | 7.2 | 1.7 | 1 | 1750 | 2320 | 19100 | 27800 | 61 | 89
